From PubChem
In the library only some 1.9% were active in any assay of this set; here they are far more common.
697 NFkB inh: inhibitors of the PMA/ionomycin-induced NF-kB reporter in 697 B cells; AID 435022; inhibition, % at 4 µM; 697 B-cell NF-kB luciferase reporter, 16 h; hit rate 0.33% among 330,000; in the data active means inhibition above about 35%
Lipid droplet: modulators of hepatic lipid droplet formation. AID 1656. inhibition, % at 6.5 µM. hit rate 0.4% among 240,000. AML12 mouse hepatocytes, oleate lipid droplets, BODIPY imaging;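 active means lipid droplet intensity inhibited by at least 50%, with more than 500 cells counted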
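Assay system: AML12 hepatocytes (mouse); Probe or stimulus: oleic acid at 100 µM to induce lipid droplet formation; Dosing: compound at 6.5 µM only; Schedule: compound with oleate, overnight; Detection: fluorescence imaging, 20x objective, two fields per well; Measure: % inhibition of lipid droplet signal.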
Jurkat NFkB inh: inhibitors of the PMA/ionomycin-induced NF-kB reporter in Jurkat cells; PMA/ionomycin-induced NF-kB luciferase reporter, luminescence; inhibition, % at 4 µM; hit rate 0.53% among 330,000; in the data active means inhibition above about 50%
APP transl inh: APP translation inhibition; inhibition, % at 2 µM; hit rate 0.82% among 190,000; SH-SY5Y APP 5'UTR-luciferase reporter, luminescence;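 active means inhibition above a set limit, derived from the sample mean plus 3 SD, cut at about 45% in these data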
aSyn 5UTR inh: 5' untranslated region of α-synuclein, MLPCN primary screen. hit rate 0.82% among 300,000. inhibition, % (tested at 7.5 µM). alpha-synuclein 5'UTR reporter, inhibitor activity; in the data active means inhibition above about 60%;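 further: H4 neuroglioblastoma cells stably carrying SNCA 5'UTR luciferase fusion; 0% = DMSO wells and 100% = positive control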
TAG inh: reduces triacylglycerol accumulation in H9c2 cells. Nile Red lipid (TAG) fluorescence; cells loaded with 200 µM oleic acid. hit rate 0.66% among 230,000. inhibition, % at 12.5 µM;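 active means pattern-corrected inhibition of lipid staining of at least 50% with the nuclear-stain viability signal not falling by more than 50%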;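 further: 0% = DMSO wells and 100% = triacsin C control wells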
Lipid drop inh: hepatic lipid droplet formation inhibition, confirmed. AID 463183. hit rate 65% among 870. inhibition, % at 5.2 µM. shares compounds with Lipid droplet. AML12 mouse hepatocytes, BODIPY lipid droplet imaging; droplets induced with 100 µM oleic acid;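 active means inhibition of lipid droplet metric at least 50%, with more than 300 cells in each of four replicates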;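 further: plate controls were DMSO with oleic acid for no effect and 5 µM Triacsin-C for full effect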
AML12 tox img: counter-screen for cytotoxicity in AML12 mouse hepatocytes. z-score at 5 µM. hit rate 3% among 870. AID 463200. shares compounds with Lipid droplet. DAPI nuclear morphology cytotoxicity imaging; active compounds read high; cells fed 100 µM oleate overnight; in the data active means z-score above about 6.3;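 further: compound exposure lasted overnight at 37 °C before fixation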
AML12 tox ATP: AML12 hepatocyte cytotoxicity, confirmed; AID 463219; AML12 mouse hepatocyte viability, ATP luminescence; cells loaded with 100 µM oleic acid; shares compounds with Lipid droplet; cytotoxicity, % at 50 µM; 530 tested, under 10 active;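 active means cytotoxicity above 50% in each of four replicates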;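 further: compound exposure lasted overnight at 37 °C before the ATP read; 0% = DMSO-treated cells and 100% = wells with no cells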
* hit, by the source's call; ? = inconclusive; · = not tested or not shown; ! = not confirmed by another sample.

SMILES | 697 NFkB inh | Lipid droplet | Jurkat NFkB inh | APP transl inh | aSyn 5UTR inh | TAG inh | Lipid drop inh | AML12 tox img | AML12 tox ATP
c1ccc(CNc2nc(-c3ccccc3)nc3ccccc23)cc1 | 1 | -10 | 15 | · | 22 | · | · | · | ·
CCOc1ccc(NC(=O)CSc2nc3ccccc3nc2N2CCCC2)cc1 | 6 | 81* | 9 | · | 23 | 24 | 106* | -1 | 13
COc1cc(C#Cc2c(-c3cncn3C)n(C)c3ccc(Br)cc23)cc(OC)c1 | 11 | · | 19 | · | · | 48 | · | · | ·
CCOc1cc(N2CCOCC2)c(OCC)cc1NC(=O)COC(=O)c1ccccc1OC(F)F | -3 | · | 4 | · | · | -10 | · | · | ·
Nc1nc(-c2ccccc2)c(N=Nc2cccc3ccccc23)s1 | 9 | 113* | -1 | -30 | -23 | · | 115* | 0.42 | 44
OC[C@@H]1CN(Cc2ccccc2)C[C@H](n2ccc3c(N4CCCC4)ncnc32)O1 | · | · | · | · | · | 18 | · | · | ·
CCCCOc1ccc(-c2ncc([N+](=O)[O-])cn2)cc1 | -109 | 51* | -73 | · | -133 | 3 | 19 | 0.84 | ·
CCOc1ccc(CCNC(=O)CN2C(=O)NC(CCSC)C2=O)cc1OCC (stereo unspecified) | 17 | 85* | -6 | -13 | 0 | 23 | 100* | 0.33 | 14
CC(NC(=O)CCSCc1ccccc1F)c1ccccc1 (stereo unspecified) | 2 | 4 | -24 | · | -51 | · | · | · | ·
CC(C)C1C(=O)N(Cc2cn(CCC3OCCCO3)nn2)CCS(=O)(=O)N1Cc1ccc(-c2ccc(Cl)c(Cl)c2)cc1 (stereo unspecified) | · | · | · | · | · | 26 | · | · | ·
C[C@H](CO)N1C[C@H](C)[C@@H](CN(C)C(=O)c2ccncc2)OCc2cnnn2CCCC1=O | · | · | · | · | · | -2 | · | · | ·
COc1ccc(-c2ccccc2)cc1NC(=O)[C@@H]1O[C@H](CO)[C@@H](O)[C@H]1O | · | · | · | · | · | -8 | · | · | ·
Cc1[nH]c(=O)c(C#N)c(C)c1Cl | -39 | -5 | -41 | · | -1 | -6 | · | · | ·
CCOC(=O)c1ccc(NC(=O)CN(Cc2ccc(Cl)cc2)S(C)(=O)=O)cc1 | 15 | 50* | 3 | 2 | 6 | · | 76* | -0.59 | 2
CCOc1ccc(CCNC(=O)COC(=O)/C=C/c2ccc(OCC#N)c(OC)c2)cc1OCC | -3 | 63* | 5 | -7 | 16 | · | 103* | -0.32 | 1
CCOc1ccc(NC(=O)CN(C)c2ccc(S(=O)(=O)N(C(C)C)C(C)C)cn2)cc1OCC | -15 | 52* | -8 | 7 | ? | 40 | 84* | 0.016 | 38
COc1ccc(C)cc1NC(=O)CCNS(=O)(=O)c1cccc(C(F)(F)F)c1 | 6 | 55* | -14 | · | 13 | · | 83* | 0.18 | 6
CCn1c(/N=C/c2ccccc2NS(=O)(=O)c2ccc(C)cc2)nc2ccccc21 | · | -4 | · | 5 | · | · | · | · | ·
C=CCSc1n[nH]c(-c2ccc(OCCCC)cc2)n1 | -59 | 54* | -53 | -47 | -89 | · | 98* | 0.3 | 13
Cc1cc(C)c(S(=O)(=O)N2CCOC2CNC(=O)C(=O)NCCc2c[nH]c3ccccc23)c(C)c1 (stereo unspecified) | 0 | 76* | -4 | -12 | 5 | 30 | 77* | -1 | 10
CCOc1ccc(CCNC(=O)Cn2nc(C)n3cccc3c2=O)cc1OCC | -2 | 79* | 12 | · | 23 | · | 104* | -0.084 | 17
N/C(Cc1ccc(Cl)cc1Cl)=N\OC(=O)c1ccc(Br)o1 | 24 | 57* | 8 | · | 0 | 3 | 2 | -0.22 | ·
O=C(Nc1ccc(NC(=O)c2cc3ccccc3o2)cc1)c1ccco1 | 2 | 70* | 8 | · | -95 | · | 65* | -0.081 | 11
CCn1cc(C(=O)N(C)c2ccc(OC)cc2)c2cc(OC)c(OC)cc2c1=O | 4 | 68* | 0 | · | 0 | · | 25 | -0.89 | ·
CCCCOC(=O)c1ccc(NC(=O)CN2C(=O)NC3(CCCCCC3)C2=O)cc1 | 0 | · | -5 | · | · | 7 | · | · | ·
SMILES | 697 NFkB inh | Lipid droplet | Jurkat NFkB inh | APP transl inh | aSyn 5UTR inh | TAG inh | Lipid drop inh | AML12 tox img | AML12 tox ATP
CN(CC(=O)Nc1ccccc1Cl)C(=O)COC(=O)CCN1C(=O)C2CC=CCC2C1=O (stereo unspecified) | 14 | · | 6 | · | 11 | 2 | · | · | ·
CN(C)S(=O)(=O)c1cccc(NC(=O)CN2C(=O)NC(Cc3c[nH]c4ccccc34)C2=O)c1 (stereo unspecified) | · | 14 | · | -27 | 37 | · | · | · | ·
COc1ccccc1N1CCN(C(=O)CSc2nc3ccccc3nc2N2CCC(C)CC2)CC1 | -37 | 52* | -8 | · | 11 | · | 26 | 0.4 | ·
CCOc1cc(N2CCOCC2)c(OCC)cc1NC(=O)COC(=O)c1cccc2ccccc12 | -51 | 55* | -19 | 3 | 14 | 34 | 101* | 1.4 | ·
Cc1ccccc1NC(=O)CN(C)S(=O)(=O)c1cccs1 | 9 | 0 | -9 | · | -20 | · | · | · | ·
COC(=O)C(C)(C)c1cccnc1C#N | · | · | · | · | · | -15 | · | · | ·
COc1ccc2[nH]c3c(c2c1)CCNC3c1ccc([N+](=O)[O-])o1 (stereo unspecified) | 4 | 3 | -1 | · | -53 | · | · | · | ·
O=C1c2cccc3c([N+](=O)[O-])ccc(c23)C(=O)N1c1nccs1 | 14 | -1 | -3 | 81* | 20 | · | · | · | ·
CCOc1ccc(NS(=O)(=O)c2ccc(C(=O)N3CCCC3)cc2)cc1 | -4 | · | 7 | · | 5 | 34 | · | · | ·
Cc1cccc(NC(=O)c2nc[nH]c2C(=O)NCC(=O)OC(C)(C)C)c1 | -11 | 52* | 12 | · | 11 | -6 | 8 | 0.56 | ·
CCOC(=O)C(NC(=O)c1ccccc1)(OCc1ccccc1)C(F)(F)F (stereo unspecified) | -14 | 54* | -3 | 2 | -6 | · | 66* | -0.86 | 15
CCOc1ccccc1NC(=O)CSc1nnc(Cn2c(=O)sc3ccccc32)n1C | 6 | 53* | -3 | 2 | · | 25 | 41 | -0.27 | ·
O=C(Cc1cn2ccsc2n1)Nc1nc2c(s1)CCCC2 | -1 | · | -7 | 3 | -7 | 12 | · | · | ·
Cc1ccccc1OCc1n(CC(=O)OC2CC(C)CCC2C(C)C)c2ccccc2[n+]1C (stereo unspecified) | -39 | 54*! | 15 | 8 | 85* | 76*! | 8 | -1.5 | ·
CCc1nn(CC(=O)NCCCN(CC)Cc2ccccc2)c(=O)c2cc3sccc3n12 | -11 | -30 | 26 | 3 | -8 | · | · | · | ·
O=C1CC(/C=C/c2ccccc2)(C(=O)NC2CCCC2)N1c1ccc(S(=O)(=O)N2CCCC2)cc1 (stereo unspecified) | -9 | 90* | 5 | -8 | 23 | · | 84* | -0.81 | ·
CS(=O)(=O)N(CC(=O)Nc1ccc2c(c1)OCCO2)Cc1ccc(Cl)cc1 | 1 | 0 | -5 | -8 | · | 14 | · | · | ·
COc1ccc2[nH]c(C(=O)Nc3ccc(C)c(F)c3)cc2c1 | -28 | 18 | -49 | · | -115 | 2 | · | · | ·
COc1ccc(CCN2C(=O)CC(N3CCOCC3)C2=O)cc1 (stereo unspecified) | 9 | 11 | 6 | -1 | 12 | · | · | · | ·
